Source: PubChem BioAssay
The source made the active and inactive calls.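 How the source made its calls, unless noted: active means viability at or below 10% of carrier control in both of two separate runs; inconclusive means viability at or below 10% in only one of the two runs; inactive means the rest.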

Key:
[1] = Her2 expression decrease, cell viability multiplex – SKBR3 breast tumor cells, AlphaScreen, ATP viability, primary screen (AID 461;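 active means Her2 level under about 52% in both replicate screens, with viability over 70% of control, limit read from the data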;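 on Her2 level: lower value means less Her2 protein in the cells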;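 on viability: percent of carrier control wells set as 100% viability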); settings: SKBR3 Her2 protein level, 18-24 h, measured here: SKBR3 viability, ATP luminescence, at 10 µM
[2] = molecular target: Receptor tyrosine-protein kinase erbB-2 (Homo sapiens) (UniProt P04626); assay: as above; settings: 18-24 h, at 10 µM, stronger effect = lower value
Chain of Receptor tyrosine-protein kinase erbB-2 (Homo sapiens) (P04626 whole entry, looked up): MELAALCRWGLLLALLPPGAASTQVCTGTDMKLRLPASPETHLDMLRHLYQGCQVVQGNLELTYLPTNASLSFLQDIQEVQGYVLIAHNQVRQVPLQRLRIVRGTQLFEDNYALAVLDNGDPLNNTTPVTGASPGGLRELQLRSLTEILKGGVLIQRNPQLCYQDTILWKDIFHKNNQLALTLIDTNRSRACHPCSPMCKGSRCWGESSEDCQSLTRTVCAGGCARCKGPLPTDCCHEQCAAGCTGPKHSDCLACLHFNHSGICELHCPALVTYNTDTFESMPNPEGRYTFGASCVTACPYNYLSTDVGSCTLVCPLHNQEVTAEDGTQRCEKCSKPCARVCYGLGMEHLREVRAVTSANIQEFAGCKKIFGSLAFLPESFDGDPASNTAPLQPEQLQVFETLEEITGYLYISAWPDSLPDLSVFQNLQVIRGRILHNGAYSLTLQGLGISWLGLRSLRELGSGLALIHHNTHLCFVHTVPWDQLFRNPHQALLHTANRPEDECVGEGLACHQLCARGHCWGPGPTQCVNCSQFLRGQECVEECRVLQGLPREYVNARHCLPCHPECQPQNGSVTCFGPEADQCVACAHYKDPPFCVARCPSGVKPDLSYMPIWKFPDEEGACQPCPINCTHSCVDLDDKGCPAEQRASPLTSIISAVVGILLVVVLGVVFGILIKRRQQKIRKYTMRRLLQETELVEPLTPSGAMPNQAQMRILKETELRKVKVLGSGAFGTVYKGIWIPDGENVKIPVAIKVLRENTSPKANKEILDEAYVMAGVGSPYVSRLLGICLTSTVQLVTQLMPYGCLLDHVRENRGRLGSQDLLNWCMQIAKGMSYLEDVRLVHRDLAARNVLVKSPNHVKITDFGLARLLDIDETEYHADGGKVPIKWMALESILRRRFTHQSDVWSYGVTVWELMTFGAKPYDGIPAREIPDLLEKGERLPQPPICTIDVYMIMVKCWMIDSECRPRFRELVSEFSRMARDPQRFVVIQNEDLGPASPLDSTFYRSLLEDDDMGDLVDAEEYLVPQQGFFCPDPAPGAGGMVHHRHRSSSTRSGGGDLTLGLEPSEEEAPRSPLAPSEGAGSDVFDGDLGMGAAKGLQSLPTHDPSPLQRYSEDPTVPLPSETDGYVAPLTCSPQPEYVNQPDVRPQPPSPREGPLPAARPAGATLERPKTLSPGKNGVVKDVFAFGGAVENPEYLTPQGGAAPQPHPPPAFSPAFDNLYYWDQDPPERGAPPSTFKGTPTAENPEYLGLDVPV

[3] = reduced viability of SK-BR-3 breast cancer cells – cell-based, 24 h, human, pilot screen (AID 572); settings: SK-BR-3 viability, CellTiter-Glo luminescence, at 10 µM, stronger effect = lower value;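 further: compound exposure lasted between 18 and 24 h rather than exactly 24 h; 100% = carrier-treated control wells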
[4] = HUVEC growth inhibition – cell-based, human, primary screen (AID 575;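 active means viability at or below 30% in both replicate assays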;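 further: 100% = median of untreated cell wells with 0.1% DMSO on each plate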); settings: HUVEC proliferation, CellTiter-Glo luminescence, 72 h; at 10 µM; stronger effect = lower value
Outline: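 Test system: HUVEC primary cells. Quantity: 1250 endothelial cells in each well. Dosing: single-point 10 µM, DMSO 0.1% final. Incubation: 72 h treatment at 37 °C. Measured by: CTG luminescence. Control set: DMSO cell controls and MePR drug controls. Plate: collagen-coated 384-well format.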

[5] = H69AR cell proliferation blockers – human, duplicate replicates, primary screen (AID 580;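 active means viability at or under a set limit in both replicates, limit being median viability minus 3 SD, cut at about 48% in these data, passing the limit was not always enough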;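 further: 100% = mean luminescence of untreated wells and 0% = no signal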); settings: H69AR lung tumor cells viability, ATP luminescence, 72 h; at 10 µM; stronger effect = lower value
[6] = MRP1 drug-resistance reversers in H69AR cells – cell-based, doxorubicin co-treatment, pilot screen (AID 601;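 active means viability loss from added drug above about 55%, and viability with drug at most 40%, in both replicates, limit read from the data, passing the limit was not always enough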); settings: CellTiter-Glo, 72 h, at 10 µM; for differential viability (reversal): stronger effect = higher value
[7] = yeast transport mutant growth inhibition pilot in 384-well plates, post-Golgi transport modulator project (AID 636; in the data active means inhibition above about 31%); settings: absorbance 615 nm, about 18 h, stronger effect = higher value
[8] = growth suppression of yeast trafficking mutant, preliminary HTS, modulators of trafficking downstream of Golgi apparatus project, 1536-format plate, OD 615 nm (AID 637; in the data active means inhibition above about 30%); settings: yeast transport mutant growth, absorbance 615 nm, 18 h; stronger effect = higher value
[9] = H69AR cells + 2 uM doxorubicin, measured here: viability with 2 uM doxorubicin, stronger effect = lower value
[10] = H69AR cells, compound alone cytotoxicity

Row | Structure (SMILES) | viability [1] [%] | Her2 level [2] | viability [3] | viability [4] | viability [5] | differential viability (reversal) ([6]; H69AR cells + 2 uM doxorubicin) | viability [6, 9] [%] | viability [6, 10] [%] | inhibition [7] | inhibition [8]
1 | CC(=O)NCCn1c(SCC(=O)NCC2CCCO2)nc2ccccc2c1=O (stereo not given) | 95 | 99% (inactive) | 95% (inactive) | 109% (inactive) | 98.5% (inactive) | 10.1% (inactive) | 88.4 | 98.5 | -0.26% (inactive) | -8.1% (inactive)
2 | O=C1c2ccccc2C(O)(Cc2ccccc2)N1Cc1ccco1 (stereo not given) | 88.5 | 104% (inactive) | 88.5% (inactive) | 89% (inactive) | 95.7% (inactive) | 10.1% (inactive) | 85.6 | 95.7 | -2.37% (inactive) | -9.19% (inactive)
3 | CC(C)N(C(=O)COC(=O)c1ccc(O)cc1)C(C)C | 96.5 | 87.5% (inactive) | 96.5% (inactive) | 88.3% (inactive) | 97.6% (inactive) | 9.85% (inactive) | 87.8 | 97.6 | 0.39% (inactive) | -0.16% (inactive)
4 | CCOc1ccccc1OCC(=O)Nc1nnc(COC)s1 | 89 | 103% (inactive) | 89% (inactive) | 99.5% (inactive) | 91.8% (inactive) | -1.57% (inactive) | 93.3 | 91.8 | -2.8% (inactive) | 10.7% (inactive)
5 | CC1CCCC(C)N1C(=O)COC(=O)c1ccc[nH]c1=O (stereo not given) | 102 | 86% (inactive) | 102% (inactive) | 95.9% (inactive) | 97.7% (inactive) | -5.21% (inactive) | 103 | 97.7 | -4.49% (inactive) | 1.67% (inactive)
6 | COc1ccc(C2=NOC(C(=O)NC3CCCCC3)C2)cc1OC (stereo not given) | 97.5 | 92% (inactive) | 97.5% (inactive) | 106% (inactive) | 95.9% (inactive) | 11.2% (inactive) | 84.8 | 95.9 | -9.04% (inactive) | 0.95% (inactive)
7 | CSc1nc(C)c(C(=O)Nc2ccccc2)c(C)c1C#N | 100 | 76% (inactive) | 100% (inactive) | 91.7% (inactive) | 94.2% (inactive) | 6.57% (inactive) | 87.6 | 94.2 | -5.87% (inactive) | -3.39% (inactive)
8 | C=CCn1c(-c2ccc(OC)cc2)nc2ccccc21 | 118 | 99.5% (inactive) | 118% (inactive) | 110% (inactive) | 95.5% (inactive) | 4.69% (inactive) | 90.8 | 95.5 | -4.27% (inactive) | 3.71% (inactive)
9 | COC(=O)Nc1nnc(CCc2ccccc2)s1 | 115 | 97.5% (inactive) | 115% (inactive) | 97.2% (inactive) | 95.2% (inactive) | 14.9% (inactive) | 80.3 | 95.2 | -7.07% (inactive) | 9.52% (inactive)
10 | O=C(CSc1nnc(-c2ccccc2)c(-c2ccccc2)n1)N1CCOCC1 | 97 | 93% (inactive) | 97% (inactive) | 101% (inactive) | 85.3% (inactive) | 12.8% (inactive) | 72.5 | 85.3 | 0% (inactive) | -5.48% (inactive)
11 | COc1ccc(Cl)cc1N1CC(c2nc3ccccc3[nH]2)CC1=O (stereo not given) | 97.5 | 104% (inactive) | 97.5% (inactive) | 98% (inactive) | 104% (inactive) | 7.82% (inactive) | 96.3 | 104 | -3.21% (inactive) | 2.17% (inactive)
12 | CC(=O)Nc1cc2c(nc1C)nc(C)n2Cc1ccc(Br)cc1 | 76 | 88% (inactive) | 76% (inactive) | 90% (inactive) | 108% (inactive) | 12.7% (inactive) | 95.3 | 108 | -4.4% (inactive) | 0.33% (inactive)
13 | COc1ccc(CCNC(=O)C2CC(=O)N(c3ccccc3)C2)cc1OC (stereo not given) | 124 | 99.5% (inactive) | 124% (inactive) | 89.7% (inactive) | 91.5% (inactive) | 1.51% (inactive) | 90 | 91.5 | -2.47% (inactive) | -1.8% (inactive)
14 | Cc1ccc(-c2cc(C(=O)O)n[nH]2)o1 | 95.5 | 128% (inactive) | 95.5% (inactive) | 98.7% (inactive) | 99.3% (inactive) | -1.46% (inactive) | 101 | 99.3 | -3.01% (inactive) | -0.16% (inactive)
